Shown are actives, neighbours in structure and some others; about 1.8% of the full set was active somewhere.
CRFBP-R2 block: CRF-BP/CRF-R2 complex antagonism; HEK293 CRF-R2/CRF-BP, CRF-induced calcium fluorescence; inhibition, % at 11.8 µM; actives 0.59% (n = 350,000);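 active means inhibition of the ligand-induced calcium signal above about 50% at the single tested concentration, limit read from the data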
Jurkat NFkB inh: inhibitors of the PMA/ionomycin-induced NF-kB reporter in Jurkat cells | actives 0.53% (n = 330,000) | PMA/ionomycin-induced NF-kB luciferase reporter, luminescence | AID 435003 | inhibition, % at 4 µM; in the data active means inhibition above about 50%
CHOP UPR activ: apoptotic UPR (CHOP) activation; activation, % at 10 µM; CHO-CHOP luciferase reporter, luminescence; percent of tunicamycin response over DMSO baseline; actives 0.34% (n = 330,000);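 active means at 10 µM dose, activation of 40% or more, normalized to positive control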;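 further: 100% = tunicamycin at 10 µg/mL and 0% = DMSO alone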
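System: CHO CHOP reporter cells. Amount: 500 cells per well. Buffer or medium: F12 medium, 10% FBS. Compound dosing: one dose, 10 µM in 0.5% DMSO. Incubation: 6 h compound exposure at 37 °C after overnight seeding. Technique: Steady-Glo luciferase luminescence. Benchmarks: tunicamycin and DMSO controls.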
XBP1 UPR activ: activators of adaptive arm of unfolded protein response (XBP1). CHO-XBP1 luciferase reporter, IRE1-XBP1 UPR activation, luminescence; percent of tunicamycin response, DMSO as zero. activation, % at 20 µM. actives 0.33% (n = 330,000);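 active means versus positive control, 20 µM dose yields 30% or more activation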;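 further: 100% = tunicamycin at 10 µg/mL and 0% = DMSO only wells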
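Signal: luciferase luminescence; Assay system: CHO-XBP1 luciferase reporter cells; Amount: one thousand reporter cells per well; Dosing: 20 µM single concentration, DMSO 1%; Benchmarks: high control tunicamycin 10 µg/mL final, low control DMSO vehicle only; Schedule: 6 h compound exposure at 37 °C, 5% CO2; Evaluation: percent activation relative to tunicamycin reference.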
697 NFkB inh: lowers PMA/ionomycin-induced NF-kB signal in 697 B cells; 697 B-cell NF-kB luciferase reporter, 16 h; inhibition, % at 4 µM; actives 0.33% (n = 330,000); in the data active means inhibition above about 35%
Jurkat NFkB conf: lowers PMA/ionomycin-induced NF-kB signal in Jurkat cells; AID 435020; Jurkat NF-kB luciferase, 16 h; inhibition, % at 4 µM; shares compounds with Jurkat NFkB inh; actives 27% (n = 2,700);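 active means inhibition reaching about 45% at 4 µM in either replicate, limit read from the data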;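 further: plate controls were PMA/ionomycin stimulated DMSO wells for no effect and unstimulated DMSO wells for full effect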
Numbers without * were called inactive; . = no result given.

SMILES | CRFBP-R2 block | Jurkat NFkB inh | CHOP UPR activ | XBP1 UPR activ | 697 NFkB inh | Jurkat NFkB conf
O=C(NCCN1CCOCC1)c1cccc(S(=O)(=O)Nc2ccc(Br)cc2)c1 | -4.8 | 15.3 | -2.4 | -3.3 | 3.9 | .
CCOCc1nnc(NC(=O)c2c(-c3ccccc3)noc2C)s1 | -6.2 | 12.3 | 0.8 | -1.4 | 6.0 | .
O=C(N/N=C(\c1ccccc1)c1cccnc1)c1cc(O)ccc1O | . | -1.9 | 1.1 | -4.0 | 16.4 | .
O=C1C=C(c2ccc3cc[nH]c3c2)C[C@@H](c2ccc3c(c2)OCO3)C1 | -13.4 | 53.3* | 0.4 | 1.7 | -23.6 | 18.7
Cn1cccc1/C=C1\SC(=Nc2ccc(O)cc2)NC1=O | -5.2 | 56.0* | 3.2 | 17.9 | -52.4 | 8.2
Cc1cc(C)c(NC(=O)CSCc2c(C)noc2C)c(Cl)c1 | 5.8 | 1.1 | -1.2 | -2.8 | 21.0 | .
CCOC(=O)[C@H]1[C@H]2COc3ccccc3[C@@H]2N2C(=O)c3ccccc3NC(=O)[C@@]12C | -12.7 | -3.8 | -0.5 | -0.5 | 24.8 | .
COc1ccc(C2(C)C(C#N)C(=O)NC(=O)C2C#N)cc1 (centres undefined) | 13.4 | . | . | . | . | .
CCC(=O)Nc1c(-c2ccc3ccccc3c2)nc2ccccn12 | 7.1 | -16.7 | 2.4 | -2.9 | -9.2 | .
Cc1ccc(NC(=S)N2CCC(c3ccccc3)C2)c(Cl)c1 (centres undefined) | 14.6 | -165.3 | 1.6 | -4.7 | -199.5 | -98.0
O=C(/C=C\Nc1cccc(F)c1)c1cccs1 | 10.8 | -174.3 | 0.0 | -5.7 | -177.2 | -54.2
CN(C)c1ccc(/C=C2\CCCc3c2nc2ccccc2c3C(=O)O)cc1 | -9.4 | 1.8 | 6.5 | 1.9 | -61.5 | .
COc1ccc(N2CCN(C(=O)COC(=O)CNC(=O)c3ccc(C)cc3)CC2)cc1 | 3.4 | -8.3 | 1.0 | -1.8 | 5.9 | .
COc1cc(C(=O)COC(=O)c2c(C)noc2C)cc(OC)c1OC | 0.2 | -162.6 | 1.3 | 4.8 | 22.7 | 3.8
Cc1ccc(C(=O)Nc2cc3ccccc3oc2=O)cc1 | -1.1 | 78.6* | -8.3 | -7.4 | 0.6 | 77.4*
CCCCn1c(N)c(N(Cc2ccccc2OC)C(=O)CCC(C)C)c(=O)[nH]c1=O | -1.1 | -8.2 | 1.1 | 2.3 | -11.1 | .
CCCCNc1ncnc2c1cnn2-c1ccccc1 | 6.2 | -32.6 | 8.1 | 0.0 | -190.5 | .
CN(c1ccccc1)S(=O)(=O)c1ccc(NC(=O)c2nc(S(C)(=O)=O)ncc2Cl)cc1 | -0.3 | 53.2* | -11.4 | -12.0 | -95.0 | 20.9
CN1C2=CC=CC=CC2=[N+](C)C12C([N+](=O)[O-])=CC(=[N+]([O-])[O-])C=C2[N+](=O)[O-] (centres undefined) | 18.9 | 72.6* | 0.3 | -0.7 | -80.0 | 19.2
O=C(Nc1ccc(Cl)c(S(=O)(=O)N2CCOCC2)c1)c1ccc(OCC2CCCO2)cc1 (centres undefined) | -126.6 | 60.0* | 0.6 | -4.2 | -36.0 | 64.2*
CC(C)c1ccc(CCNC(=O)CCNS(=O)(=O)c2ccc(Br)cc2)cc1 | -0.6 | 13.6 | 2.6 | -2.8 | -0.7 | .
O=c1cc(-c2ccccc2)[nH]c2cc(Cl)ccc12 | 15.2 | 65.2* | -0.9 | 11.8 | -39.3 | 60.8*
C=C(C)COc1ccc(-c2[nH]ncc2-c2ccc(Br)cc2)c(O)c1 | 18.1 | 58.8* | 26.6 | 0.1 | -21.6 | 8.4
C=CCn1c(Oc2cc(C)ccc2C)nc2c1c(=O)n(C)c(=O)n2C | 2.3 | 53.6* | -3.4 | -1.0 | -10.8 | 15.8
CCCN(C(=O)Cn1ncc2c([nH]c3ccccc32)c1=O)c1ccccc1C | -0.6 | -5.8 | 2.0 | 9.6 | 6.5 | .
SMILES | CRFBP-R2 block | Jurkat NFkB inh | CHOP UPR activ | XBP1 UPR activ | 697 NFkB inh | Jurkat NFkB conf
CCCCCCCCCCCCCCCC[n+]1cccc(C(=O)N(CC)CC)c1 | 11.6 | 85.7* | 0.0 | -1.2 | -28.2 | 74.8*
Cc1ccc(-c2nnc(SCc3ccccc3F)o2)cc1 | -1.5 | -165.4 | 1.2 | -0.8 | -149.1 | -72.5
CCN(c1ccccc1)S(=O)(=O)c1ccc(C(=O)NC2CCN(Cc3ccccc3)CC2)cc1 | -25.2 | 73.9* | 7.6 | -3.5 | 27.5 | 65.3*
Cc1ccc(NC(=O)CN(C)C(=O)COc2cccc3ccc(C)nc23)cc1 | -1.7 | -192.2 | 0.6 | 0.4 | -5.4 | 13.2
CC(=O)N(C)C1=C(N2CCOCC2)C(=O)c2ccccc2C1=O | 26.4 | 86.6* | 6.9 | 1.0 | 31.5 | 79.2*
Cc1cccc(OCc2nnc(SCC(=O)NCc3ccc4c(c3)OCO4)o2)c1 | 6.9 | . | . | . | . | .
CC1CCc2nc(NC(=O)C3CC3)sc2C1 (centres undefined) | -3.5 | -60.9 | 4.3 | 1.8 | -52.5 | .
CCOc1ccc(CCNC(=O)CS(=O)Cc2nc(-c3ccccc3C)oc2C)cc1OCC (centres undefined) | -4.1 | 1.9 | 2.1 | -1.1 | 15.5 | .
Cc1ccc(-n2ncc3c(N4CCN(c5ccccc5)CC4)ncnc32)c(C)c1 | 14.4 | 59.5* | -6.0 | -7.4 | -39.3 | 38.6
Cn1c(=N)n(CC(=O)c2ccc(F)cc2)c2ccccc21 | -8.2 | -1.3 | -2.1 | -10.5 | -158.7 | .
CC(C)=C(NC(=O)c1ccccc1Cl)C(=O)NCCc1nc2ccccc2[nH]1 | -3.1 | . | . | . | . | .
COc1cc(NC(=O)c2cc(-c3ccc4c(c3)OCO4)on2)cc(OC)c1OC | -1.4 | 66.3* | 2.0 | 2.6 | 3.5 | 25.4
FC(F)(F)c1cc(-c2ccco2)nc(-n2cnc3ccccc32)n1 | -9.4 | -8.2 | 0.9 | 10.5 | -4.7 | .
COCC(=O)N1C[C@H]2CON(C)[C@H]2C[C@H]1c1cccc(-c2ccccc2)c1 | -2.7 | . | . | . | . | .
COc1ccc(NC(=O)c2nc[nH]c2C(=O)Nc2ccccc2C)cc1 | 12.1 | 52.8* | 0.1 | 0.1 | -22.8 | 11.5
CCOc1cccc(C(=O)Nc2ccc3[nH]ncc3c2)c1 | -12.4 | -150.6 | 2.3 | -3.9 | -26.7 | -63.1
CCc1ccc(C#CC2=CC(=O)CC(C)(C)C2)cc1 | -0.7 | . | . | . | . | .
O=C(c1ccc(Cl)c(S(=O)(=O)N2CCc3ccccc32)c1)N1CCN(c2ccccc2O)CC1 | 0.5 | 8.3 | 5.6 | 4.0 | 7.5 | .
CSc1nnc(-c2sc3cc(C(F)(F)F)cnc3c2-c2ccccc2)n1C | -18.5 | 55.6* | -2.2 | -1.9 | -12.7 | 17.1
CC(=O)N1c2ccc(S(=O)(=O)N3CCC(C(=O)Nc4cccc(C)n4)CC3)cc2CC1C (centres undefined) | 4.5 | 53.8* | 2.4 | -3.1 | -7.2 | 50.4*
O=C1C(=O)c2ccc(-c3ccccc3)cc2-c2ccccc21 | -16.6 | 52.5* | -8.6 | -6.8 | 21.3 | 23.6
COc1cc(/C=N/O)ccc1OCc1ccccc1Cl | -43.7 | -157.5 | 4.1 | 9.1 | -103.4 | -75.7
NC(=O)CC(NC(=O)Cc1ccc(Br)cc1)c1ccc(NC2CCCC2)c([N+](=O)[O-])c1 (centres undefined) | 10.8 | 51.1* | -2.6 | 1.4 | 25.8 | 28.8
Cc1ccc(NC(=O)CSC(C)c2nc3ccccc3c(=O)[nH]2)cc1 (centres undefined) | -3.1 | 8.8 | 1.4 | 2.5 | 0.7 | .
Cc1ccccc1-c1nnc(-c2ccccc2)o1 | -19.7 | -77.0 | 5.0 | 1.8 | -114.3 | .
